{"source": "paper PMC7172969", "about": "(Journal of Hepatology, 2016)", "key": {"[1]": {"system": "HBV replication", "assay": "HBV replication assay in HepG2.2.15.7 cells", "format": "cell-based, hepatitis B virus", "conditions": "six days, ETV 1 μM, CsA and its derivatives 8 μM", "outline": "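HepG2.2.15.7 cells support HBV replication but not entry. They were treated for six days with test compound (8 μM), entecavir 1 μM as positive control, or DMSO 0.16%. HBV DNA released into the culture supernatant was then quantified by real-time PCR.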"}, "[2]": {"biological_target": "T1, NTCP (Homo sapiens, UniProt Q14973)", "T1 sequence (Q14973 1-349)": "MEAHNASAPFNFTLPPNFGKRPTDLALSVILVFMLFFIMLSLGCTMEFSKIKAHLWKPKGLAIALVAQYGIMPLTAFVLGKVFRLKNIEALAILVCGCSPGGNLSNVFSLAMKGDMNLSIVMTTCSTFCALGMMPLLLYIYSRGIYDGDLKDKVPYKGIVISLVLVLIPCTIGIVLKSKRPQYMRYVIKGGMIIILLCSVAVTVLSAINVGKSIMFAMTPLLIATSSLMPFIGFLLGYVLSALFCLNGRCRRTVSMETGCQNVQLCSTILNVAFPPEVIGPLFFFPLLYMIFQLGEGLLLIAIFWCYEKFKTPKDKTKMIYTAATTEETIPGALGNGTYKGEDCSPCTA", "assay": "NTCP transporter assay", "format": "cell-based", "conditions": "HepG2-hNTCP-C4 cells, sulfobromophthalein 40 and 100 μM"}, "[3]": {"system": "HBV (genotype D)", "assay": "HBV infection assay in HepG2-hNTCP-C4 cells", "format": "cell-based, hepatitis B virus", "conditions": "same concentration conditions (40 and 100 μM)", "outline": "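HepG2-hNTCP-C4 cells were inoculated with genotype D HBV from Hep38.7-Tet culture supernatant at 6000 GEq/cell in 4% PEG8000. Test compound (8 μM), preS1 peptide (100 nM) or DMSO 0.16% was present for 16 h. Cells were washed and cultured 12 more days without compound. On day 13, supernatant HBs was measured by ELISA and intracellular HBc by immunofluorescence with image quantification. MTT viability was run in parallel.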"}}}
{"compound": "C=C1[C@H](CO)[C@@H](O)C[C@@H]1n1cnc2c(=O)[nH]c(N)nc21", "note": "[entecavir]", "values": [{"measurement": "HBV DNA released into the culture supernatant", "setting": "[1]", "result": "significantly reduced"}]}
{"compound": "O=C1OC(c2ccc(O)c(S(=O)(=O)O)c2)(c2ccc(O)c(S(=O)(=O)O)c2)c2c(Br)c(Br)c(Br)c(Br)c21", "note": "[sulfobromophthalein, Sulfobromophthalein]", "values": [{"measurement": "bile acid uptake in sodium-containing condition", "setting": "[2]", "result": "impaired the bile acid uptake"}, {"measurement": "HBV infection", "setting": "[3]", "result": "did not inhibit HBV infection"}]}
